This note sets out measurements from PubChem BioAssay AID1424 (The Scripps Research Institute Molecular Screening Center, 2008).

Out of some 220,000 compounds screened, about 390 (0.18%) were called active.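 Rule for the calls: active = activation above its plate's cutoff, the mean activation of test wells on that plate plus 3 SD (cut at about 19% in these data); inactive = the rest.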 What follows is part of a selection rich in actives, with near analogues and random picks from the rest.

The subject of this test is transient receptor potential cation channel N1 (TRPN1/NompC), Danio rerio. Briefly: zebrafish TRPN1 channel agonists, primary screen, cell-based, HEK293, calcium fluorescence (AID 1424).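 Note: 0% = DMSO alone and 100% = 87 µM carbachol.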 The following applies: HEK293 zebrafish TRPN1-YFP, Fluo-8 calcium fluorescence; at 3 µM; hits give high values; 100% = response to 87 µM carbachol. In a few lines:
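Material – zebrafish TRPN1-YFP in HEK293 cells · Doses – 3 µM single point · Schedule – dye 1 h 37 °C plus 30 min RT · Signal – Fluo-8 calcium fluorescence, excitation 470-495 nm, emission 515-575 nm · Read-out – % activation versus carbachol response · Control set – carbachol high, DMSO low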
`CCN(CC)C(=O)CC1(c2ccccc2OC)CCOC(C(C)C)C1` (stereo not drawn): the activation was -0.7% (inactive).
The result for `Cc1cc(OCC(=O)NC2CCN(C)CC2)ccc1[N+](=O)[O-]` reads 1.92% (inactive); that for `Cc1ccc(S(=O)(=O)N2CCOCC2)cc1NC(=O)CSc1nnc(N)s1`, 0.64% (inactive); that for `CCn1c(Cc2ccccc2)nnc1SCC(=O)Nc1ccccc1`, 0.58% (inactive).
The result for `CC1(C)CC(=O)C(C2c3ccccc3S(=O)(=O)c3ccccc32)C(=O)C1` reads -1.19% (inactive); that for `CNC(=O)c1ccsc1NC(=O)c1ccc(S(=O)(=O)N2CCOCC2)cc1`, 2.83% (inactive).
As for `CC(C)(C)NC(=O)CN1CCC(NC(=O)C23CC4CC(CC(C4)C2)C3)CC1`, the activation was 2.37% (inactive).
The result for `O=C(NCCCn1ccnc1)C(=O)NCC1OCCN1S(=O)(=O)c1cc(F)ccc1F` (stereo not drawn) reads 1% (inactive); that for `O=C(O)c1cccc(N2C(=O)Nc3ccccc3N2O)c1`, -0.51% (inactive); that for `CSc1ncccc1C(=O)OCc1ccc(Br)cc1`, -0.54% (inactive).
The result for `CCC(C)NC(=O)c1ccc(N2CCC3(CC2)OCCO3)c([N+](=O)[O-])c1` (stereo not drawn) reads 0.89% (inactive).
In the case of `CCOC(=O)c1c(C)oc(C)c(C(=O)OCC)c1=O`, the activation was 1.29% (inactive).
The result for `CC(C)(C)C(=O)CSc1nc2ccccc2o1` reads -0.66% (inactive).
Turning to `CCOC(=O)CC1C(=O)NCCN1C(=O)COc1ccc(Br)cc1C` (stereo not drawn), the activation was -0.63% (inactive).
In the case of `Cc1cc(Nc2ccc(Cl)cc2)nc(N2CCOCC2)n1`, the activation was -0.78% (inactive).
The result for `COCCN(Cc1cc2cc3c(cc2nc1Cl)OCO3)C(=O)c1cccc(C)c1` reads 0.19% (inactive).
The result for `O=[N+]([O-])/C=C1\CCCCCN1` reads 3.32% (inactive); that for `COc1cc(OC)c(-n2c(C)cc(C=O)c2C)cc1Cl`, -1.14% (inactive).
The result for `CCOC(=O)C1(Cc2cccc(OC)c2)CCN(C(C)COC)CC1` (stereo not drawn) reads -0.77% (inactive); that for `O=C(Cc1c(F)cccc1Cl)Nc1ncc([N+](=O)[O-])s1`, 18.3% (inactive); that for `Fc1ccc(NC(=S)N2CCc3[nH]c4ccccc4c3C2)cc1`, 3.02% (inactive).
On to `Cc1ccc(Nc2cc(C)nc3c(C)ccc([N+](=O)[O-])c23)cc1`, for which the activation is -2.21% (inactive).
Regarding `Cc1ccc2cc(CN(c3ccc(C)c(C)c3)S(C)(=O)=O)c(=O)[nH]c2c1`, the activation is 1.62% (inactive).
`CC(C)C(=O)Nc1cccc(NC(=S)NC(=O)C(c2ccccc2)c2ccccc2)c1`: the activation was 2.14% (inactive).
The result for `CCC(C(=O)Nc1ccc2c(c1)OCCO2)c1ccccc1` (stereo not drawn) reads -0.31% (inactive); that for `COc1ccc(S(=O)(=O)NC(C)C)cc1C(=O)NC1CCCCC1`, -0.93% (inactive).
The result for `Cc1cc(C)n(C(=O)CCNC(=O)c2ccccc2Cl)n1` reads 0.31% (inactive); that for `CC(=O)c1ccc(-c2ccc(Cn3c(C)nc4cc(N)c(C)nc43)cc2)cc1`, 0.89% (inactive); that for `CC(=O)OC(C)C[N+](C)(C)C` (stereo not drawn), 51% (active).
The result for `CC(CNS(=O)(=O)c1ccc(Br)cc1)CN(C)C` (stereo not drawn) reads 0.45% (inactive).
`CCC(C(=O)Nc1ccc(C(C)C)cc1)c1ccccc1` (stereo not drawn): the activation was 29% (active).
The result for `COc1ccccc1C1CC(=O)n2c(nc(-c3ccccc3)c2-c2ccccc2)S1` (stereo not drawn) reads -0.42% (inactive).
The result for `CCn1c(CSc2ncccn2)nnc1SCC(=O)N1c2ccccc2CC1C` (stereo not drawn) reads -0.46% (inactive).
As to `O=C(COc1ccccc1)N1CCN=C1SCc1cccc(F)c1`, the activation was -0.02% (inactive).
The result for `N#C/C(=C/c1cccc([N+](=O)[O-])c1)c1nnc2n1CCCCC2` reads 2.1% (inactive).
As to `Cc1nc(S(=O)(=O)c2ccc(Br)cc2)nc2c1CCC2`, the activation is 0.17% (inactive).
The result for `CC1C(=O)NC(=O)C1c1ccccc1` (stereo not drawn) reads 0.95% (inactive).
The result for `CN(C)c1ccc(/C=C2\NC(=S)N(Cc3ccccc3)C2=O)cc1` reads 30.3% (active); that for `Cc1ccc(C2C(C#N)C(C#N)N3CCCN23)cc1` (stereo not drawn), -0.02% (inactive).
Regarding `Cc1ccc(-n2c(C)cc(/C=N/Nc3ccc([N+](=O)[O-])cn3)c2C)c(C)c1`, the activation was -0.82% (inactive).
With `COc1cc(NC(=O)c2cccnc2SC)cc(OC)c1`, the activation was -0.29% (inactive).
In the case of `CCOC(=O)/C(=N\Nc1ccccc1Cl)N(C)C1CCS(=O)(=O)C1` (stereo not drawn), the activation is -0.61% (inactive).
The result for `CCOc1ccccc1N1CN(Cc2ccccc2)CNC1=S` reads -0.98% (inactive).
The result for `Cc1cc(=O)oc2cc(OCCC[n+]3ccccc3)ccc12` reads 0.59% (inactive).
The result for `O=C(NC(=O)N1CCSCC1)c1c(Cl)cccc1Cl` reads 2.1% (inactive); that for `Oc1ccc2ccc3cccc[n+]3c2c1`, 33.7% (active); that for `Cc1ccc(C(=O)Nc2nnc(-c3ccncc3)s2)o1`, 1.91% (inactive).
As for `O=C(NC(Nc1nc2ccc([N+](=O)[O-])cc2s1)(C(F)(F)F)C(F)(F)F)c1ccccc1`, the activation was 27.4% (active).
The result for `CC(=O)Oc1ccccc1C(=O)Nc1ncc([N+](=O)[O-])s1` reads 22.2% (active); that for `CCc1cccc(C)c1NC(=O)COC(=O)Cc1ccsc1`, -0.93% (inactive).
`Cn1cc(S(=O)(=O)NC(c2ccccc2)c2ccccc2)c(=O)n(C)c1=O`: the activation is 1.45% (inactive).
The result for `CC1Cc2ccccc2N1CC(=O)Nc1ccc(S(N)(=O)=O)cc1` (stereo not drawn) reads 1.19% (inactive); that for `COc1ccc(COC(=O)N/N=C(\C)CC(=O)Nc2ccc(Cl)cc2)cc1`, -1.28% (inactive).
Regarding `COc1ccc(C(=O)N/N=c2\oc3ccccc3cc2C(N)=O)cc1`, the activation is 1.99% (inactive).
The result for `Cc1cc(N2CCN(c3ccc(F)cc3)CC2)n2ncnc2n1` reads 1.97% (inactive); that for `Cc1cccc(OCC(=O)NC(=S)Nc2ccccc2N2CCOCC2)c1`, -0.19% (inactive); that for `COC(=O)c1ccccc1NC(=O)c1ccccc1NS(C)(=O)=O`, -1.95% (inactive).
For `Cc1ccc(O)c(NC(=O)COc2cc(C)ccc2C)c1`, the activation is -0.38% (inactive).
The result for `COCc1c(N)c(C)nc(Cl)c1C#N` reads -0.99% (inactive).
The result for `COc1ccc(NC(=S)N2N=CCC2c2ccccc2)cc1` (stereo not drawn) reads 0.6% (inactive); that for `Cc1cc(C)c(OCCN2CC(C)OC(C)C2)c(Br)c1` (stereo not drawn), -2.75% (inactive); that for `O=c1c(Cl)c(NCc2ccc(F)cc2Cl)cnn1C12CC3CC(CC(C3)C1)C2`, 0.56% (inactive).
The result for `CN(C)CCCN(Cc1cc2cc3c(cc2[nH]c1=O)OCCO3)C(=O)NC1CCCCC1` reads 1.71% (inactive); that for `O=C(Nc1nc2ccc([N+](=O)[O-])cc2s1)c1ccncc1`, 4.01% (inactive); that for `COCCCNC(=O)CNC(=S)N(Cc1cc(OC)c(OC)c(OC)c1)C1CCCC1`, 0.25% (inactive).
As to `Cc1nn(-c2cc(Cl)ccc2N)c(=O)c2ccccc12`, the activation is -1.21% (inactive).
The result for `CCN(CC)c1ccc2cc(C(=O)O)c(=O)oc2c1` reads 1.02% (inactive); that for `CCC(C(=O)OCC(=O)Nc1ccc(C(=O)Nc2ccc(OC)cc2)cc1)c1ccccc1` (stereo not drawn), 2.79% (inactive); that for `COc1ccc(N2C(=O)c3ccccc3NC2c2ccc(OC)c(CN3CCOCC3)c2)cc1` (stereo not drawn), 0.64% (inactive).
The result for `CCOP(=O)(OCC)C(Nc1ccc([N+](=O)[O-])cc1)c1ccc(Cl)cc1` (stereo not drawn) reads -1.18% (inactive).
As for `CN1CCN(c2cc3c(cc2F)c(=O)c(C(=O)O)cn3CCF)CC1`, the activation is 1.93% (inactive).
The result for `COc1cc(OC)cc(C(=O)N[C@H](C(=O)Nc2nc3ccccc3[nH]2)C(C)C)c1` reads -2.24% (inactive); that for `COc1cc(OC)c(C(=O)NC2CC(C)(C)NC(C)(C)C2)cc1OC`, 2.05% (inactive).
The result for `O=C(NN=C1CCC(=NNC(=O)c2cccnc2)CC1)c1cccnc1` reads 1.24% (inactive); that for `Cc1ccc(N2C(=O)CC(N3CCSCC3)C2=O)c(C)c1` (stereo not drawn), 40.3% (active).
The result for `CCOC(=O)/C(C#N)=C/c1ccc(N2CCCCC2)cc1` reads 2.02% (inactive).
As to `CCN(CC)c1ccc2cc(C(N)=O)/c(=N\NC(=O)c3ccncc3)oc2c1`, the activation is 31.1% (active).
The result for `Cc1cc(C(=O)NNC(=S)Nc2ccccc2C)cs1` reads 3.43% (inactive); that for `CC(=O)c1c(C)[nH]c(=S)c(C#N)c1-c1ccc(F)cc1`, -0.66% (inactive).
Take `O=C(COC(=O)c1ccc(F)cc1F)Nc1ncccn1`: the activation is -0.68% (inactive).
Turning to `CC(C)OC(=O)CN1CCN(c2ccc(Cl)cc2)CC1`, the activation was 4.98% (inactive).
The result for `C/C(=N\NC(=O)CC(C)C)c1c(C(F)(F)F)[nH]n(-c2nc3ccccc3s2)c1=O` reads -0.3% (inactive).
The result for `Cc1nn(-c2ccccc2)c(NC(=O)c2cccs2)c(-c2ccc(Cl)cc2)c1=O` reads -0.42% (inactive); that for `O=C(CCN1CCN(c2ccccc2)CC1)NNC(=S)Nc1ccccc1`, 2.77% (inactive); that for `Cc1occc1C(=O)Nc1nnc(-c2ccncc2)s1`, 0.89% (inactive).
Turning to `O=C(O)CCn1c(SCc2cc(=O)n3ccccc3n2)nc2ccsc2c1=O`, the activation is 0.55% (inactive).
The result for `CC(=O)Nc1ccc(S(=O)(=O)Nc2ccc(-c3ccc4nnc(C)n4n3)cc2)cc1` reads 0.58% (inactive); that for `COc1ccc(C(=O)NC(=S)NNC(=O)c2c(-c3ccccc3)noc2C)cc1`, 44% (active); that for `CCOc1ccc2c(=O)c(-c3ccc4c(c3)OCCCO4)c(C)oc2c1`, -1.72% (inactive).
The result for `N#C/C(=C/c1ccc(-c2ccccc2[N+](=O)[O-])o1)C(=O)NCCN1CCCCC1` reads -2.16% (inactive).
The result for `O=C(C1=C[C@H](c2ccc(C(F)(F)F)cc2)C[C@H](OCc2ccc(CO)cc2)O1)N1CCN(Cc2ccccc2)CC1` reads -0.62% (inactive); that for `COc1cccc(NC(=O)COC(=O)CCOc2ccccc2OC)c1`, -1.34% (inactive).
For `Cc1nc2sc(C(=O)c3ccccc3)c(N)c2c2c1CCCC2`, the activation was -0.99% (inactive).
